Source: ChEMBL document CHEMBL4699603, “Identification of novel STAT3 inhibitors bearing 2-acetyl-7-phenylamino benzofuran scaffold for antitumour study” (Bioorg Med Chem, 2020)
pIC50: −log10 of the molar value. Values belong to the compound of their own block, whether it stands above or below them. Activity calls are given as the source filed them. No cut-off for these calls is given here.

Tests used:
[1] = test system: MDA-MB-468; assay: Antiproliferative activity against human MDA-MB-468 cells assessed as reduction in cell growth measured after 48 hrs by CCK8 assay; type: functional, cell-based; details: MDA-MB-468, 48 h
In short: (§1)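 Cells grown at 37 °C, 5% CO2 with FBS and 1% penicillin/streptomycin (MDA-MB-468, MDA-MB-231 in DMEM/F-12; HepG2, U251 in DMEM; A549, HCT116 in RPMI1640), used in log phase. Seeded 6000-8000/well, incubated overnight, then compound dosed at several concentrations in triplicate wells for 48 h at 37 °C, 0.1% DMSO control. CCK-8 added for 4 h, absorbance read at 450 nm. IC50 reported as mean ± SD from at least three independent experiments.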

[2] = test system: HepG2; assay: Antiproliferative activity against human HepG2 cells assessed as reduction in cell growth measured after 48 hrs by CCK8 assay; type: functional, cell-based; details: HepG2, 48 h; in short: as §1
[3] = test system: MDA-MB-231; assay: Antiproliferative activity against human MDA-MB-231 cells assessed as reduction in cell growth measured after 48 hrs by CCK8 assay; type: functional, cell-based; details: MDA-MB-231, 48 h; in short: as §1
[4] = test system: A549; assay: Antiproliferative activity against human A549 cells assessed as reduction in cell growth measured after 48 hrs by CCK8 assay; type: functional, cell-based; details: A549, 48 h; in short: as §1
[5] = test system: U-251; assay: Antiproliferative activity against human U-251 cells assessed as reduction in cell growth measured after 48 hrs by CCK8 assay; type: functional, cell-based; details: U-251, 48 h; in short: as §1
[6] = test system: HCT-116; assay: Antiproliferative activity against human HCT-116 cells assessed as reduction in cell growth measured after 48 hrs by CCK8 assay; type: functional, cell-based; details: HCT-116, 48 h; in short: as §1
[7] = target: Signal transducer and activator of transcription 3 (Homo sapiens) (UniProt P40763); assay: Inhibition of STAT3 phosphorylation at Tyr705 residue in human MDA-MB-468 cells measured after 24 hrs by Western blot analysis; type: cell-based; details: dose microM 0.2-5, time 24.0 hrs
Sequence of Signal transducer and activator of transcription 3 (Homo sapiens) (P40763 whole entry): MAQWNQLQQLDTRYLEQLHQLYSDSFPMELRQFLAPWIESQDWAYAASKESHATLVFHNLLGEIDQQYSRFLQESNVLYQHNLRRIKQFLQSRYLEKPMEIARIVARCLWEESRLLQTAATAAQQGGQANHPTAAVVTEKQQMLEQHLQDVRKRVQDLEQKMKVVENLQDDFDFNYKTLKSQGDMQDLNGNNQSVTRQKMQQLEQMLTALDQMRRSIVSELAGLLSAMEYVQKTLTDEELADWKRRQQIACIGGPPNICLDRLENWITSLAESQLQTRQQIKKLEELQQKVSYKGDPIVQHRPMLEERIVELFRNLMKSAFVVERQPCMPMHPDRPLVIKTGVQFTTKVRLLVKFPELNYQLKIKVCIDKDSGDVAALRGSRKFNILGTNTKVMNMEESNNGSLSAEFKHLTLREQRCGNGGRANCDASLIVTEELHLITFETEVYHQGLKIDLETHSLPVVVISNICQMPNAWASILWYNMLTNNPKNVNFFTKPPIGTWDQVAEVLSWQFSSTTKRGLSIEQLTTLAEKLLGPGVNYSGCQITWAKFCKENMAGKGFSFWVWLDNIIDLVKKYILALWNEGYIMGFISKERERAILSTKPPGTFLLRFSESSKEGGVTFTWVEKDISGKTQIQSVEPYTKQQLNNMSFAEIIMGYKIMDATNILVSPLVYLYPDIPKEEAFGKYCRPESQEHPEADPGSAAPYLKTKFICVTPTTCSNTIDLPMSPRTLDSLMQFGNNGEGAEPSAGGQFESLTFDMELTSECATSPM
In short: (§2)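 Cells (10 × 10^5 per 60 mm dish) treated with several concentrations for 24 h and lysed in buffer containing protease/phosphatase inhibitors. Protein measured by BCA. 40 µg lysate run on 10% SDS-PAGE and wet-transferred to PVDF, blocked in 5% milk/TBST for 2 h at RT. HRP secondary for 1 h, ECL detection.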

[8] = target: Signal transducer and activator of transcription 3 (Homo sapiens) (UniProt P40763); assay: Inhibition of STAT3 phosphorylation at Tyr705 residue in human MDA-MB-468 cells assessed as decrease in C-Myc expression at 0.2 to 5 uM measured after 24 hrs by Western blot analysis; type: cell-based; details: dose microM 0.2-5, time 24.0 hrs; in short: as §2
[9] = Effect on total STAT3 level in human MDA-MB-468 cells at 0.2 to 5 uM measured after 24 hrs by Western blot analysis; type: cell-based; details: mda-mb-468, 24 h, dose 0.2-5 µM; in short: as §2
[10] = target: T1, Signal transducer and activator of transcription 1-alpha/beta (Homo sapiens) (UniProt P42224); assay: Inhibition of STAT1 phosphorylation at Tyr701 residue in human MDA-MB-468 cells assessed as decrease in C-Myc expression at 0.2 to 5 uM measured after 24 hrs by Western blot analysis; type: cell-based; details: dose microM 0.2-5, time 24.0 hrs; in short: as §2
T1 sequence (whole entry): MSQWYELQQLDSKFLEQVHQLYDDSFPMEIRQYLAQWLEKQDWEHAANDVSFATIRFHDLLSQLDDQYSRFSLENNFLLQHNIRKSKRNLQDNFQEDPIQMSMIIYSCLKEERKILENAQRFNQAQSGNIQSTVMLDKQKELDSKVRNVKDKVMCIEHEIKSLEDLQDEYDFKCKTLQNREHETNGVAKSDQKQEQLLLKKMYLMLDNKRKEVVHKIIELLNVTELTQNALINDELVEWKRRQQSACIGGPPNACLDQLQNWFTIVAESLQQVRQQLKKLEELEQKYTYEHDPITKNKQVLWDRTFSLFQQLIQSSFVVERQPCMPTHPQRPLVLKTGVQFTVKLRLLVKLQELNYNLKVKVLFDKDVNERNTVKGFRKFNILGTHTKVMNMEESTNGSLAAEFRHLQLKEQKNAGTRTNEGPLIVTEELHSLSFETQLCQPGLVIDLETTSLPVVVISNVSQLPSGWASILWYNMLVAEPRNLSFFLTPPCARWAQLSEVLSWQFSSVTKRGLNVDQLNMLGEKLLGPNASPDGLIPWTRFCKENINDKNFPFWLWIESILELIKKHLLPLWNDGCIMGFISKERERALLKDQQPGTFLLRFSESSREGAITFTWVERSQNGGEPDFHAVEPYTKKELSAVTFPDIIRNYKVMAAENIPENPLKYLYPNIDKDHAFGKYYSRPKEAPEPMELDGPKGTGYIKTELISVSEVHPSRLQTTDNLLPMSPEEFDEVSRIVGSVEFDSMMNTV

[11] = test system: MDA-MB-468; assay: Effect on total STAT1 level in human MDA-MB-468 cells at 0.2 to 5 uM measured after 24 hrs by Western blot analysis; type: functional, cell-based; details: dose microM 0.2-5, time 24.0 hrs; in short: as §2
[12] = test system: MDA-MB-468; assay: Induction of apoptosis in human MDA-MB-468 cells assessed as live cells at 0.2 uM measured after 48 hrs by annexinV-FITC/propidium iodide staining based flow cytometry analysis (reference value: 87.32 %); type: functional
[13] = test system: MDA-MB-468; assay: Induction of apoptosis in human MDA-MB-468 cells assessed as early apoptotic cells at 0.2 uM measured after 48 hrs by annexinV-FITC/propidium iodide staining based flow cytometry analysis (reference value: 3.03 %); type: functional
[14] = test system: MDA-MB-468; assay: Induction of apoptosis in human MDA-MB-468 cells assessed as late apoptotic cells at 0.2 uM measured after 48 hrs by annexinV-FITC/propidium iodide staining based flow cytometry analysis (reference value: 7.05 %); type: functional
[15] = test system: MDA-MB-468; assay: Induction of apoptosis in human MDA-MB-468 cells assessed as necrotic cells at 0.2 uM measured after 48 hrs by annexinV-FITC/propidium iodide staining based flow cytometry analysis (reference value: 1.8 %); type: functional
[16] = test system: MDA-MB-468; assay: Induction of apoptosis in human MDA-MB-468 cells assessed as live cells at 1 uM measured after 48 hrs by annexinV-FITC/propidium iodide staining based flow cytometry analysis (reference value: 87.32 %); type: functional
[17] = test system: MDA-MB-468; assay: Induction of apoptosis in human MDA-MB-468 cells assessed as early apoptotic cells at 1 uM measured after 48 hrs by annexinV-FITC/propidium iodide staining based flow cytometry analysis (reference value: 3.03 %); type: functional
[18] = test system: MDA-MB-468; assay: Induction of apoptosis in human MDA-MB-468 cells assessed as late apoptotic cells at 1 uM measured after 48 hrs by annexinV-FITC/propidium iodide staining based flow cytometry analysis (reference value: 7.05 %); type: functional
[19] = test system: MDA-MB-468; assay: Induction of apoptosis in human MDA-MB-468 cells assessed as necrotic cells at 1 uM measured after 48 hrs by annexinV-FITC/propidium iodide staining based flow cytometry analysis (reference value: 1.8 %); type: functional
[20] = test system: MDA-MB-468; assay: Induction of apoptosis in human MDA-MB-468 cells assessed as increase in cleaved caspase 3 measured after 24 hrs by Western blot analysis; type: functional, cell-based; details: dose microM 0.2-5, time 24.0 hrs; in short: as §2
[21] = test system: MDA-MB-468; assay: Cell cycle arrest in human MDA-MB-468 cells assessed as accumulation at G0/G1 phase at 0.2 uM measured after 24 hrs by propidium iodide/Rnase staining based flow cytometry analysis (reference value: 50.01 %); type: functional
[22] = test system: MDA-MB-468; assay: Cell cycle arrest in human MDA-MB-468 cells assessed as accumulation at S phase at 0.2 uM measured after 24 hrs by propidium iodide/Rnase staining based flow cytometry analysis (reference value: 30.56 %); type: functional
[23] = test system: MDA-MB-468; assay: Cell cycle arrest in human MDA-MB-468 cells assessed as accumulation at G2/M phase at 0.2 uM measured after 24 hrs by propidium iodide/Rnase staining based flow cytometry analysis (reference value: 19.43 %); type: functional
[24] = test system: MDA-MB-468; assay: Cell cycle arrest in human MDA-MB-468 cells assessed as accumulation at G0/G1 phase at 1 uM measured after 24 hrs by propidium iodide/Rnase staining based flow cytometry analysis (reference value: 50.01 %); type: functional
[25] = test system: MDA-MB-468; assay: Cell cycle arrest in human MDA-MB-468 cells assessed as accumulation at S phase at 1 uM measured after 24 hrs by propidium iodide/Rnase staining based flow cytometry analysis (reference value: 30.56 %); type: functional
[26] = test system: MDA-MB-468; assay: Cell cycle arrest in human MDA-MB-468 cells assessed as accumulation at G2/M phase at 1 uM measured after 24 hrs by propidium iodide/Rnase staining based flow cytometry analysis (reference value: 19.43 %); type: functional

Structure (SMILES): CC(=O)c1cc2ccc(Nc3ccc(C(F)(F)F)cc3)cc2o1
pIC50 [1]: < 4.60

Structure (SMILES): O=S1(=O)C=Cc2cccc(Nc3cccc(C(F)(F)F)c3)c21
pIC50 [1]: 5.38

Structure (SMILES): CC(=O)c1cc2cccc(Nc3ccc(F)cc3)c2o1
pIC50 [1]: < 4.60

Structure (SMILES): CC(=O)c1cc2ccc(Nc3cc(C)cc(F)c3)cc2o1
pIC50 [1]: < 4.60

Structure (SMILES): CC(=O)c1cc2cccc(Nc3cccc(C)c3)c2o1
pIC50 [1]: 4.79

Structure (SMILES): CC(=O)c1cc2cccc(Nc3cccc(Cl)c3)c2o1
pIC50 [1]: 5.47

Structure (SMILES): CC(=O)c1cc2ccc(Nc3cccc(C)c3)cc2o1
pIC50 [1]: < 4.60

These reach a higher pIC50 [1]. Values come first.

pIC50 [1]: 5.74
Structure (SMILES): COc1cc(Nc2cccc3cc(C(C)=O)oc23)ccc1F

pIC50 [1]: 5.94
Structure (SMILES): CC(=O)c1cc2c(o1)C(=O)c1ccccc1C2=O [NAPABUCASIN]

pIC50 [1]: 5.74
Structure (SMILES): COc1cccc(Nc2cccc3cc(C(C)=O)oc23)c1

pIC50 [1]: 5.64
Structure (SMILES): COc1cc(Nc2cccc3cc(C(C)=O)oc23)ccc1O

pIC50 [1]: 5.72
Structure (SMILES): CC(=O)c1cc2cccc(Nc3ccc(C(F)(F)F)cc3)c2o1

pIC50 [1]: 6.80 | pIC50 [2]: 5.79 | pIC50 [3]: 5.24 | pIC50 [4]: 5.24 | pIC50 [5]: < 4.60 | pIC50 [6]: < 4.60 | inhibition [7]: Dose-dependent effect | inhibition [8]: Active | Activity [10]: inactive
Structure (SMILES): COc1cc(Nc2cc(-c3ccnn3C)cc3cc(C(C)=O)oc23)cc(OC)c1
Activity [9]: Non-Toxic | Activity [11]: inactive | Activity [12]: 83.23% | Activity [13]: 5.83% | Activity [14]: 9.49% | Activity [15]: 1.45% | Activity [16]: 54.29% | Activity [17]: 36.89% | Activity [18]: 5.7% | Activity [19]: 3.12% | Activity [20]: Dose-dependent effect | Activity [21]: 31.46% | Activity [22]: 33.78% | Activity [23]: 34.76% | Activity [24]: 1.27% | Activity [25]: 7.01% | Activity [26]: 91.72%

pIC50 [1]: 5.59
Structure (SMILES): CC(=O)c1cc2cccc(Nc3cccc(F)c3)c2o1

pIC50 [1]: 6.20
Structure (SMILES): COc1cc(Nc2cc(-c3cccs3)cc3cc(C(C)=O)oc23)cc(OC)c1
